# Sampled rows, rich in hits. Any-hit rate of the full collection: about 5.9%.
# H69AR growth 86K: blocks growth of human H69AR lung tumor cells; H69AR lung tumor viability, ATP luminescence, 72 h; hits give low values; 85,000 compounds, 6% hits; viability, % at 10 µM; AID 598;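 active = viability at or below 40%; inactive = viability above 40%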;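 also: multidrug resistant small cell line overexpressing MRP-1 efflux transporter; 100% = mean luminescence of untreated control wells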
# Lung fibro prol: blocks proliferation of human lung fibroblasts; LL 47 human lung fibroblast viability, ATP luminescence; hits give low values; 85,000 compounds, 1.1% hits; AID 719; viability, % at 10 µM;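 active = viability at or below 50% in the single dose screen; inactive = viability above 50%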;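 also: compound exposure lasted 72 h before the ATP readout; 100% = median luminescence of untreated cell-only wells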
#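 Material: human lung fibroblast line LL 47, low passage; Evaluation: viability percentage against median untreated-cell control; Buffer or medium: 15% FBS in IMEM; Incubation: 72 h compound exposure at 37 °C after overnight plating; Dosing: 0.1% DMSO in all compound wells; Measured by: CellTiter-Glo luminescence.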
# Jurkat tox 60K: cytotoxic compounds reducing Jurkat cell viability; inhibition, % at 4 µM; Jurkat E6.1 viability, ATP luminescence, 48 h; 56,000 compounds, 1.2% hits; AID 463;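 active = inhibition above the mean inhibition of all tested compounds plus 3 SD, cut at about 28% in these data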
# MT1-MMP txn act: activates MT1-MMP transcription. 86,000 compounds, 0.16% hits. activation factor at 10 µM. HT1080 MT1-MMP promoter luciferase reporter, luminescence, overnight; hits give high values. AID 750;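 active = activation factor of at least 2 for MT1-MMP transcription at 10 µM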
# PTK2B oligo ant: Pyk2 (human) oligomerization antagonism | 99,000 compounds, 0.83% hits | Q293 cells, Pyk2 FERM NanoBiT luminescence; hits give low values | z-score (the deposit names both 25 µM and 10 µM) | Q14289;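 active = Z-score of -3 or lower, scaled per plate to the spread of control and sample wells; inactive = z-score above -3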;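 also: negative z-score means lost luminescence so less FERM oligomerization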
# HUVEC prolif 384: human endothelial cell proliferation inhibition; HUVEC proliferation, CellTiter-Glo luminescence, 72 h; hits give low values; viability, % at 10 µM (by protocol); 86,000 compounds, 1.1% hits;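 active = viability at or below 30%; inactive = viability above 30%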;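 also: 100% = median luminescence of DMSO-only cell control wells on each plate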
# An asterisk follows results filed as active; / = not tested or not shown.
SMILES,H69AR growth 86K,Lung fibro prol,Jurkat tox 60K,MT1-MMP txn act,PTK2B oligo ant,HUVEC prolif 384
CN=C1SC(CC(=O)Nc2cc(Cl)ccc2Cl)C(=O)N1C (centres undefined),93.5,98.8,-6.0,/,0.42,98.5
Brc1cccc(-c2nnc(-c3ccccc3)o2)c1,80.2,102.5,-3.4,1.3,-1.97,92.5
CC(C)Cn1c(SCC(=O)NC(=O)NC2CCCC2)nc2ccccc21,58.4,99.9,5.0,1.1,-3.35*,102.0
CCn1cc(C(=O)OCC(=O)NCc2ccc3c(c2)OCO3)c(=O)c2ccc(C)nc21,11.2*,106.2,-4.7,1,0.98,91.4
CCOc1ccc(-c2nc(=S)[nH][nH]2)cc1,39.8*,101.7,1.6,1,0.64,91.7
CCC(=O)Oc1ccc(C(=O)Nc2ccc3c(c2)C(=O)N(C2CCCCC2)C3=O)cc1,5.3*,93.4,/,/,-2.67,55.4
Nc1c(C(=O)NCCN2CCOCC2)c2nc3ccccc3nc2n1-c1ccc2c(c1)OCO2,35.5*,75.0,-11.7,0.9,-0.32,85.0
CC(C)(C)c1ccc(C(=O)Nc2ccc(NC(=O)c3ccco3)cc2)cc1,33.4*,27.6*,/,1.1,1.94,43.1
O=C(CC1CCCC1)OCn1nnc2ccccc2c1=O,94.4,106.8,-7.4,1.2,3.07,102.2
Cc1ccc(C2CC2C(=O)NNC(=S)Nc2cccc(C)c2)cc1 (centres undefined),61.9,91.6,/,1,-0.1,86.3
Cc1ccc2c(n1)CC(C)(C)C/C2=N\O,94.9,106.3,/,1.1,0.42,103.0
CCOC(=O)CSc1nc(C2CC2)cc(-c2ccc(F)cc2)c1C#N,/,/,/,/,-3.27*,/
COc1ccc(S(=O)(=O)N2CCN(CC(=O)Nc3cc(OC)cc(OC)c3)CC2)cc1,4.9*,103.3,-4.0,1.2,-0.76,85.8
CCc1nc2ccccc2c(NC(=O)CN2CCC(C)CC2)c1C,64.5,95.7,1.5,1.1,1.13,101.2
O=C(Cc1nc(=O)c2ccccc2s1)Nc1ccccc1,/,/,/,/,-0.57,/
CC(NC(=O)c1cc(-c2ccc(Br)cc2)on1)c1ccccc1 (centres undefined),22.4*,73.7,-4.7,1.2,0.84,75.5
COc1ccccc1-c1nnc(SCC(=O)Nc2ccc(S(N)(=O)=O)cc2)n1C,86.0,103.5,/,1.2,-0.37,91.5
COC(=O)[C@@H]1C[C@@]2(O)[C@@H](O)[C@@H](O)[C@@H](O)C[C@H]2N1CC1CCCCC1,/,/,/,1,/,/
COCCNC(=O)NC1(C(F)(F)F)Oc2ccc(Cl)cc2O1 (centres undefined),33.9*,62.9,/,1.2,0.11,57.2
O=C(C(Cc1ccccc1)n1cccc1)N1CCN(c2ncccn2)CC1 (centres undefined),94.3,103.6,3.7,1.1,/,106.7
CCOC(=O)N1CCN(CC(=O)Nc2c(C(=O)OC)[nH]c3ccccc23)CC1,44.3,94.5,2.5,1.2,1.62,105.2
N#C/C(=N\Nc1ccc(Cl)cc1)C(=N)N1CCCCC1,94.4,119.1,/,1.2,-0.86,111.2
O=[N+]([O-])c1ccc(Sc2nnnn2-c2ccccc2)c(Cl)c1,5.1*,43.6*,/,0.9,-0.8,51.1
CCOc1ccc(/C=C/[N+](=O)[O-])c2ccccc12,/,/,/,/,0.5,/
CCN(CC)c1ccc2cc(-c3nnc(-c4ccc(Br)cc4)o3)c(=O)oc2c1,100.8,93.5,/,1.3,/,76.2
SMILES,H69AR growth 86K,Lung fibro prol,Jurkat tox 60K,MT1-MMP txn act,PTK2B oligo ant,HUVEC prolif 384
O=C(O)c1cc(S(=O)(=O)N2CCOCC2)c(Sc2ccccn2)cc1Sc1ccccn1,101.5,99.2,-6.4,1.1,0.11,93.4
CC1=C(C(=O)OCc2ccc3c(c2)OCO3)C(c2ccc(F)cc2)NC(=O)N1 (centres undefined),/,/,83.5*,/,-2.14,/
CCOC(=O)C1CN(S(=O)(=O)c2ccc(OC)cc2)c2cc(S(=O)(=O)CC)ccc2O1 (centres undefined),/,/,/,/,0.66,/
COc1ccc2c(c1)C1(Nc3ccccc3-c3nc4ccccc4n31)C(=O)N2 (centres undefined),85.1,90.8,3.0,1.1,-2.12,81.0
CCC(=O)Oc1ccc(C/C(=N\O)c2ccc(O)cc2O)o1,15.6*,93.1,16.7,1.2,-2.77,79.7
COc1ccc(/C=N/NC(=O)Cc2csc(Nc3cccc(C(F)(F)F)c3)n2)cc1C,/,/,/,/,-0.4,/

# Bioassay records from PubChem BioAssay.
